Source: ChEMBL document CHEMBL5696442, “Discovery of type II inhibitors of TGFβ-activated kinase 1 (TAK1) and mitogen-activated protein kinase kinase kinase kinase 2 (MAP4K2)” (J Med Chem, 2015)
Calls of active or inactive are those of the source. No cut-off for these calls is given here.

Columns and labels:
[1] = tested on: Mast/stem cell growth factor receptor Kit (Homo sapiens), P10721 [V559D,T670I]; assay: Inhibition of KIT V559D/T670I mutant (unknown origin) at 1 uM by Ambit Kinomescan binding assay relative to control; values are per cent of control
[2] = molecular target: Mitogen-activated protein kinase 9 (Homo sapiens, UniProt P45984); assay: Inhibition of JNK2 (unknown origin) at 1 uM by Ambit Kinomescan binding assay relative to control
[3] = molecular target: Serine/threonine-protein kinase 32A (Homo sapiens) (UniProt Q8WU08); assay: Inhibition of YANK1 (unknown origin) at 1 uM by Ambit Kinomescan binding assay relative to control; values are per cent of control
[4] = molecular target: T1, Interleukin-1 receptor-associated kinase 4 (Homo sapiens) (UniProt Q9NWZ3); assay: Inhibition of IRAK4 Lys2 labeling site in human A-375 cells at 0.5 uM by KiNativ Profiling analysis relative to control; assay type: cell-based
T1 sequence (whole entry): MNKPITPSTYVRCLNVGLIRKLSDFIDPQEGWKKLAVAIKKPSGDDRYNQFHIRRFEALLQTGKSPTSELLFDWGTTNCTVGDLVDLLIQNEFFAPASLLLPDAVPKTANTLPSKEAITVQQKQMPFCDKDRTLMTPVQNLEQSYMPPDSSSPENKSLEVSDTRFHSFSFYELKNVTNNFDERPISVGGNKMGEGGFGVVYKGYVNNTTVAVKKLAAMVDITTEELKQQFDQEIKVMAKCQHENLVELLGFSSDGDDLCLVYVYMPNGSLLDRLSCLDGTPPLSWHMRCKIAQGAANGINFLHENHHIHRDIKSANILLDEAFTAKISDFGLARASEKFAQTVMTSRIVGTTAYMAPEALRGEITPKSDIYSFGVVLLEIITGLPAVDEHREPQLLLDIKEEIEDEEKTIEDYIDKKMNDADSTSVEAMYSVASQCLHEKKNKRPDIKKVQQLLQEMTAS

[5] = molecular target: T2, Phosphatidylinositol 5-phosphate 4-kinase type-2 gamma (Homo sapiens) (UniProt Q8TBX8); assay: Inhibition of PIP4K2C ATP labeling site harbouring VKELPTLK in human A-375 cells at 0.05 uM by KiNativ Profiling analysis relative to control; assay type: cell-based
T2 sequence (whole entry): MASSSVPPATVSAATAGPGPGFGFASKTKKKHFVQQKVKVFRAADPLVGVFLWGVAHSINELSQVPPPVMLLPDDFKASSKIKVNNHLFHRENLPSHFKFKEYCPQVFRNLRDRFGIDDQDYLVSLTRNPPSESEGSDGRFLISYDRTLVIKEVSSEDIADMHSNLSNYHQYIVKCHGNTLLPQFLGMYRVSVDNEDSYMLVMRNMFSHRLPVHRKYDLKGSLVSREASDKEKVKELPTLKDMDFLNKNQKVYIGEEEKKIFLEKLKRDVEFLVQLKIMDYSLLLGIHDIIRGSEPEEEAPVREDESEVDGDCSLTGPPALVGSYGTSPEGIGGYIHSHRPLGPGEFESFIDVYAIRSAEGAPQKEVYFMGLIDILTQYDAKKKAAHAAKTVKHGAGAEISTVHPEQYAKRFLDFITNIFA

[6] = molecular target: Serine/threonine-protein kinase PknB (Mycobacterium tuberculosis) (UniProt P9WI81); assay: Inhibition of Mycobacterium tuberculosis PKNB at 1 uM by Ambit Kinomescan binding assay relative to control
Procedure, shortened: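 In vitro ATP-site competition binding assay against a panel of over 420 kinases (KinomeScan), with compound tested at 10 or 1 μM.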

[7] = molecular target: Serine/threonine-protein kinase SIK2 (Homo sapiens) (UniProt Q9H0K1); assay: Inhibition of SIK2 (unknown origin) at 1 uM by Ambit Kinomescan binding assay relative to control
[8] = molecular target: Serine/threonine-protein kinase 17B (Homo sapiens) (UniProt O94768); assay: Inhibition of DRAK2 (unknown origin) at 10 uM by Ambit Kinomescan binding assay
[9] = molecular target: Cyclin-dependent kinase 13 (Homo sapiens) (UniProt Q14004); assay: Inhibition of CHED Lys2 labeling site harbouring DIKCSNILLNNR in human Huh-7 cells at 1 uM by KiNativ Profiling analysis relative to control; assay type: cell-based
[10] = molecular target: Peripheral plasma membrane protein CASK (Homo sapiens) (UniProt O14936); assay: Inhibition of CASK Lys1 labeling site in human Huh-7 cell lysate at 1 uM by KiNativ Profiling analysis relative to control
[11] = molecular target: T3, Serine/threonine-protein kinase Nek9 (Homo sapiens) (UniProt Q8TD19); assay: Inhibition of NEK9 Lys2 labeling site in human Huh-7 cell lysate at 1 uM by KiNativ Profiling analysis relative to control; assay type: subcellular
T3 sequence (whole entry): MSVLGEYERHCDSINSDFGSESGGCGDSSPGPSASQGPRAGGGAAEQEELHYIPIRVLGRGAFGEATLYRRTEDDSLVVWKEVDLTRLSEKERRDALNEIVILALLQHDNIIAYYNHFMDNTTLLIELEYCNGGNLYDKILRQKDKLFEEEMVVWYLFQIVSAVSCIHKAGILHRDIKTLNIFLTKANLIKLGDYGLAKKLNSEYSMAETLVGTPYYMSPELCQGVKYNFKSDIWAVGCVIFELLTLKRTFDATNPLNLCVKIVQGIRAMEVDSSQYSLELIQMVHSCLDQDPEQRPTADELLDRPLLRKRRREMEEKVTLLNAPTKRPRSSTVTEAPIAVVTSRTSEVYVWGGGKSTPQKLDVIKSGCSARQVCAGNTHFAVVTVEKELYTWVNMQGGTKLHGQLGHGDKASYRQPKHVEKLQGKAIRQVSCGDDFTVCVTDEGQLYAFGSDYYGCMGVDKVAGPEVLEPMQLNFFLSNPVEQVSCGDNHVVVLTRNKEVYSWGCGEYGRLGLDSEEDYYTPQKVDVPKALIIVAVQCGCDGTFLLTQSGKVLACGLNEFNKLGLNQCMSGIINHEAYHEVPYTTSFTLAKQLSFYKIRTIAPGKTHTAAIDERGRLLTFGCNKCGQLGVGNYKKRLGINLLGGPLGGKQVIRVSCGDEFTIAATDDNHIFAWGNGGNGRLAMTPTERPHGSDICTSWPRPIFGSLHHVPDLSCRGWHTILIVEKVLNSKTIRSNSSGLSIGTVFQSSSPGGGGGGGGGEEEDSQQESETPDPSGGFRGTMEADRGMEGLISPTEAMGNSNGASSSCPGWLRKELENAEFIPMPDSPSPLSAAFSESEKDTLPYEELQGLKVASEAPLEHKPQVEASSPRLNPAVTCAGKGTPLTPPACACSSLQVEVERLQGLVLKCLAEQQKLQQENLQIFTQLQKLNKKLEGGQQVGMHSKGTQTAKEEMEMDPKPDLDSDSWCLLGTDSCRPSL

[12] = molecular target: Epidermal growth factor receptor (Homo sapiens) (UniProt P00533); assay: Inhibition of EGFR Lys1 labeling site harbouring IPVAIKELR in human Huh-7 cells at 1 uM by KiNativ Profiling analysis relative to control; assay type: cell-based

Mitogen-activated protein kinase 9, sequence (P45984 whole entry, looked up): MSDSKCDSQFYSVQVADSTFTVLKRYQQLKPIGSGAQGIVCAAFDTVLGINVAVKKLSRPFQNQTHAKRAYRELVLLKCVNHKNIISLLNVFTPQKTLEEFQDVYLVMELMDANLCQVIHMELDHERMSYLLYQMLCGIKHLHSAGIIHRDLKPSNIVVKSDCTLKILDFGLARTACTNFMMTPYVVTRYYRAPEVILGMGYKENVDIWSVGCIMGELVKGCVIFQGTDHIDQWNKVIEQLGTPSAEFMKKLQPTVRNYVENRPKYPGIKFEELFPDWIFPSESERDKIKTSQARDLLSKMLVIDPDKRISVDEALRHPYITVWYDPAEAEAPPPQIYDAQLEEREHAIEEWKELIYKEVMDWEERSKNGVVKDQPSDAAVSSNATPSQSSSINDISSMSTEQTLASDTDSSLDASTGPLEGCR
Serine/threonine-protein kinase 17B (Homo sapiens), sequence (O94768 whole entry): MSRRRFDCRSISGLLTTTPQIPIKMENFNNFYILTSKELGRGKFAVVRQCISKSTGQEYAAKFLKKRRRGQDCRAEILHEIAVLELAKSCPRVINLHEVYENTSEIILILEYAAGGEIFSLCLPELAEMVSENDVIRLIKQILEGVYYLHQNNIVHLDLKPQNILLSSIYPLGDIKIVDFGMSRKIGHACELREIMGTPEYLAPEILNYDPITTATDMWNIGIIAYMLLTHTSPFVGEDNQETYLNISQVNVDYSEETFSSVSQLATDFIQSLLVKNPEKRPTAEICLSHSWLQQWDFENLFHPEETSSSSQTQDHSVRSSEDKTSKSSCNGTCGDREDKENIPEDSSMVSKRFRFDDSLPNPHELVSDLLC
Cyclin-dependent kinase 13 (Homo sapiens), sequence (Q14004 whole entry, looked up): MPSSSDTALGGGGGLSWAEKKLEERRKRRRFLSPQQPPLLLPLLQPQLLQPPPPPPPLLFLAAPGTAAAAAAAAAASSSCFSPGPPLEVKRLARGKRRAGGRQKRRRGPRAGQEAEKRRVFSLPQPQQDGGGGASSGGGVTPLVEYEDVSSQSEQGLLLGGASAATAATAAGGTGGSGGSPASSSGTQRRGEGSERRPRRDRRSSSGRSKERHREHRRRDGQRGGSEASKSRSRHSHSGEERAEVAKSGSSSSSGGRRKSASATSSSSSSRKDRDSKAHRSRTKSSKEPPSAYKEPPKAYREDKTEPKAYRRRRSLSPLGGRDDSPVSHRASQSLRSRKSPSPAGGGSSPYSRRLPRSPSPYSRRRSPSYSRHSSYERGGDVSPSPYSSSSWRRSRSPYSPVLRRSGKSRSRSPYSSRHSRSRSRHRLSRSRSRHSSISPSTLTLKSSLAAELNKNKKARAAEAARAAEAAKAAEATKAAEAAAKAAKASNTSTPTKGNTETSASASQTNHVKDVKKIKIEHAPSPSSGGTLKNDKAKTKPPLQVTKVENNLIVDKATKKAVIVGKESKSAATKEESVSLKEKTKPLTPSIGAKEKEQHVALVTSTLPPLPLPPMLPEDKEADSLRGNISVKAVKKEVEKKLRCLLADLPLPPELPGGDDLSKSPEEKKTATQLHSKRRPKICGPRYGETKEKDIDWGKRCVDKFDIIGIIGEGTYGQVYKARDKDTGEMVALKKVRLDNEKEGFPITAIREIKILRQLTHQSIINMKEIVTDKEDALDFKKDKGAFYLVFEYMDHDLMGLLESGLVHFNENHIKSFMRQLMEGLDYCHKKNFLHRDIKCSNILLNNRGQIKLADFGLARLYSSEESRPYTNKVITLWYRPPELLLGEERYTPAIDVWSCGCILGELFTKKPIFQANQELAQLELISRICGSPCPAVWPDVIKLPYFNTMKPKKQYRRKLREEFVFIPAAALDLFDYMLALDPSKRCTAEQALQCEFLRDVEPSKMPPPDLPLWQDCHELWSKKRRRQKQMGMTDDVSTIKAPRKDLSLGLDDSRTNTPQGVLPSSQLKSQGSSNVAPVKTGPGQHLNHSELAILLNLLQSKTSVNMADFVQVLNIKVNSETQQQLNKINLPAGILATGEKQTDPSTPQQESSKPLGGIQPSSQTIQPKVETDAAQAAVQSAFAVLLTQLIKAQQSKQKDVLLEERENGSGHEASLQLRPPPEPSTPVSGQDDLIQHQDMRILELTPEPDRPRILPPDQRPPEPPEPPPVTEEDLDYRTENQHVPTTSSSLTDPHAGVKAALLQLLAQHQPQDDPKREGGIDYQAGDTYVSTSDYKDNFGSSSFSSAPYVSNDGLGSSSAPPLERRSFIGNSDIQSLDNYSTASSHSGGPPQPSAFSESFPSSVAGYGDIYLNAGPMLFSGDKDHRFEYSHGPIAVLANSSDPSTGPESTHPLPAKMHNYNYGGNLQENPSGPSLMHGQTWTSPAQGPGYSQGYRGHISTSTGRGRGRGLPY
Peripheral plasma membrane protein CASK (Homo sapiens), sequence (O14936 whole entry, looked up): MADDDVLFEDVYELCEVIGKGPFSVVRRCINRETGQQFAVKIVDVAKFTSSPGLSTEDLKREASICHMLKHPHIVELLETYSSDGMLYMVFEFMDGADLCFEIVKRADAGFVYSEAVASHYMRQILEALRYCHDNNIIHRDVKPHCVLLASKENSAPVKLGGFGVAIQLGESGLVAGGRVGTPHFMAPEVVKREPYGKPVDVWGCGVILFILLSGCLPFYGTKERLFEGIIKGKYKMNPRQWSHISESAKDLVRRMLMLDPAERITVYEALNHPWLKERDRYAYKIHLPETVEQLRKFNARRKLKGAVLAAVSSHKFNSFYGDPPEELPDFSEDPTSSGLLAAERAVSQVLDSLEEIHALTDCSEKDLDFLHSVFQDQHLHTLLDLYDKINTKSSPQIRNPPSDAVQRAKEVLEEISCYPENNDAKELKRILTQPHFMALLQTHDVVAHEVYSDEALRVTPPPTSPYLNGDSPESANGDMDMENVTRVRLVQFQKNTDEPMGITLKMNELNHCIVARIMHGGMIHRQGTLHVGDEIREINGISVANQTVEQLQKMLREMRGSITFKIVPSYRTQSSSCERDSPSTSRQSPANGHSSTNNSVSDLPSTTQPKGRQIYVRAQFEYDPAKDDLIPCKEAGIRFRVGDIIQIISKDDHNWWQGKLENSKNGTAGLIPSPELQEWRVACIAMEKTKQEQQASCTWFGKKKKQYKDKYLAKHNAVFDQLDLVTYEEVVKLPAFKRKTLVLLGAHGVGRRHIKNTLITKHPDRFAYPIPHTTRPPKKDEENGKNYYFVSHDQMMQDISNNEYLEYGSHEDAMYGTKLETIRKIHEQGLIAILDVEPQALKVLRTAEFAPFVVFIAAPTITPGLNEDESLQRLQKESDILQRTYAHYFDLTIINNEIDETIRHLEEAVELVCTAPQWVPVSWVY
Serine/threonine-protein kinase 32A (Homo sapiens), sequence (Q8WU08 whole entry): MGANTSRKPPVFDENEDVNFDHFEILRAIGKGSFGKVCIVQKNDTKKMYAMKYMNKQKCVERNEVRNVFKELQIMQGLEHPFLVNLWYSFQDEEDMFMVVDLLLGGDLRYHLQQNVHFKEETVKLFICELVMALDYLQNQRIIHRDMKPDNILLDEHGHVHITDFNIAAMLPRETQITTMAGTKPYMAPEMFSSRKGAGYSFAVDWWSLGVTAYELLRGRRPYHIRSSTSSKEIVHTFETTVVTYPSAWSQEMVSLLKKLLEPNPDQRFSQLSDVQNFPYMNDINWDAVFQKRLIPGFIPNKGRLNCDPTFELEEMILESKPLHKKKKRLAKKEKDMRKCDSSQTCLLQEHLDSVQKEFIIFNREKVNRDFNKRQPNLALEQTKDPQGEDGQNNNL
Serine/threonine-protein kinase PknB (Mycobacterium tuberculosis), sequence (P9WI81 whole entry): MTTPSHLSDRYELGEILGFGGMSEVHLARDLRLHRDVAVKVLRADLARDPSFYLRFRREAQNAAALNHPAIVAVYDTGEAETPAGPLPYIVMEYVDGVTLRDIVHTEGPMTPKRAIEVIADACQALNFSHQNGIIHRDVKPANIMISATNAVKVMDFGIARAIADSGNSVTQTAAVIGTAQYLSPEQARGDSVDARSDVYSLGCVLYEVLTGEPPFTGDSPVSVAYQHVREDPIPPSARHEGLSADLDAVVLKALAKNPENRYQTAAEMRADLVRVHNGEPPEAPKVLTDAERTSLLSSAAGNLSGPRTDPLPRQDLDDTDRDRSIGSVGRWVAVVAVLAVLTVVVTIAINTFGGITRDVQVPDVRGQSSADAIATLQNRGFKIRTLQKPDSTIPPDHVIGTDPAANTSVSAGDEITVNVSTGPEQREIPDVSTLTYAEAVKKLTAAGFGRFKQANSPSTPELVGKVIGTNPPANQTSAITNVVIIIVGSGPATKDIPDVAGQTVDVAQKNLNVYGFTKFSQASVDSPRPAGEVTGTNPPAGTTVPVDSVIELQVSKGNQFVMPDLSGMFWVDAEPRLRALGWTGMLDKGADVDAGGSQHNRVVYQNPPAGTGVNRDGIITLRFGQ

`CCN1CCN(Cc2ccc(NC(=O)c3ccc(C)c(/C=C/c4cnc5[nH]ccc5c4OC)c3)cc2C(F)(F)F)CC1` was tested, and the residual activity [1] was 4.9%, the inhibition [2] was 6.6% and the percent of control [3] was 100%. For the same molecule, the inhibition [4] was 10.3%, the inhibition [5] was -8.6% and the inhibition [6] was 84%. The inhibition [7] was 26%.
`CCN1CCN(Cc2ccc(NC(=O)c3ccc(C)c(Oc4ccnc5[nH]ccc45)c3)cc2C(F)(F)F)CC1` was tested, and the inhibition [8] was “inactive”.
`CNc1cc(Oc2cc(C(=O)Nc3cc(N4CCN(C)CC4)cc(C(F)(F)F)c3)ccc2C)ncn1` showed an inhibition [9] of 38.1%, an inhibition [10] of -8.9% and an inhibition [11] of -3.1%. For the same molecule, the inhibition [12] was 7.2%.
